# High-throughput results from PubChem.
# An excerpt weighted towards active compounds, which were near 2.3% of everything screened.
# Rtt109 HAT inh: inhibitors of C. albicans Rtt109/Vps75 HAT, primary screen, biochemical, ThioGlo CoA-SH fluorescence, plate reader | purified Rtt109/Vps75, 4 h | Histone acetyltransferase RTT109 (Candida albicans (strain SC5314 / ATCC MYA-2876)), … | inhibition, % at 34.9 µM | 330,000 compounds, 0.16% hits;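 active = inhibition of at least 50% in every replicate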
# Target sequence (Q5AAJ8 whole entry, looked up): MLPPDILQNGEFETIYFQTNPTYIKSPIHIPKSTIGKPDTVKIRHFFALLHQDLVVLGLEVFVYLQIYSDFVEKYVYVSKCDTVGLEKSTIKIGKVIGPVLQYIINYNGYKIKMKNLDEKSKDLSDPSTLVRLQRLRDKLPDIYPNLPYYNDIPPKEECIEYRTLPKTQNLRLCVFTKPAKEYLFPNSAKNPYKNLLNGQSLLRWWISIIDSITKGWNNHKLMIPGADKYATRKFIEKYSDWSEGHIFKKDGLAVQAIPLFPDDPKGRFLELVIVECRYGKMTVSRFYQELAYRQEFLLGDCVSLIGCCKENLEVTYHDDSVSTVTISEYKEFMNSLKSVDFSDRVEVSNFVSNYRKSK
# PAX8 inh HTS: inhibitors of PAX8-driven TPO luciferase reporter, primary screen, RMG-I cells, single concentration. 360,000 compounds, 1.2% hits. SteadyGlo, 24 h. AID 652154, 2013. inhibition, % at 12.6 µM;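 active = mean replicate inhibition at least 60% with every replicate also reaching 60%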;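 note: luciferase light reporting Pax8 driven TPO promoter activity; plate controls were median of neutral control wells for no effect and mitoxantrone controls for full effect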
# Arrestin-AP2 inh: inhibitors of beta-arrestin/AP2 binding, primary screen, biochemical, GPCR trafficking, flow cytometry; FITC-arrestin peptide / GST-AP2 beads; AP2 beta2 appendage carries R879A mutation; inhibition, % at 10 µM; 340,000 compounds, 0.31% hits; beta-arrestin 1 C-terminal peptide binding to AP2 beta2-adaptin appendage (human); AID 504490, 2011;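 active = inhibition above a set limit, near 3 SD of compounds lacking own fluorescence, cut at about 54% in these data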;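 note: plate controls were DMSO wells for no effect and 5 µM unlabelled arrestin peptide for full effect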
#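 System: GST-AP2 R879A glutathione beads. Medium: PBS with 0.05% Tween 20 and 0.1% BSA. Also added: FITC-arrestin peptide, 50 nM. Incubation: 12 min plus 1 h, RT. Measured by: high-throughput flow cytometry of beads, ex 488, em 535 nm. Evaluation: percent drop in bead-associated FITC signal.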
# Env fusion inh: inhibitors of HIV-1 Env-driven cell-cell fusion, primary screen, HeLa-JRFL effector, CEM21 target cells, luciferase; inhibition, % at 12.3 µM; 360,000 compounds, 1.1% hits; AID 651610, 2012;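 active = mean replicate inhibition score of at least 50 and every replicate individually at or above 50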;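 note: 0% = plate neutral controls and 100% = maraviroc near 300 nM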
# PfHsp90 yeast 2: growth inhibition of PfHsp90-expressing yeast, primary screen, antimalarial PfHsp90 inhibitor project, S. cerevisiae, BacTiter-Glo luminescence, single point, set 2; 310,000 compounds, 0.32% hits; inhibition, % at 9.4 µM; AID 504621, 2011; BacTiter-Glo ATP, 48 h; yeast lacking PDR1 and PDR3 efflux regulators;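 active = every replicate shows inhibition above about 80%, whatever the replicate mean, limit read from the data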;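 note: 0% = DMSO neutral controls and 100% = 20 µM radicicol positive controls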
# N-glyco inh: increase of ERlucT glycosylation luciferase signal, primary screen, N-linked glycosylation inhibitor project, D54 ERlucT cells, luminescence, set 2; D54 ERlucT glycosylation luciferase reporter, 24 h; percent of 100 nM tunicamycin response; AID 588692, 2011; 360,000 compounds, 0.23% hits; reporter increase, % at 12.5 µM;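 active = mean luciferase reporter signal, scaled so untreated is 0 and the glycosylation-blocking control 100, at or above a set limit in every replicate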;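 note: luciferase carries N-glycosylation sites so blocking glycosylation raises the light; 0% = median of neutral control wells and 100% = median of 100 nM tunicamycin wells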
# The depositor's hits bear a star; i = inactive; ? = inconclusive; / = no result shown; [ ] = remark or other dose.
SMILES,Rtt109 HAT inh,PAX8 inh HTS,Arrestin-AP2 inh,Env fusion inh,PfHsp90 yeast 2,N-glyco inh
CC(CCN1CCC(CN2C(=S)NCC2Cc2ccccc2)CC1)c1ccccc1 (centres undefined),1.2,15.7,-19.2,66.3*,14.9,-0.3
Cc1ccnc(NC(=O)C(Cc2ccccc2)NC(=O)c2ccccc2)c1 (centres undefined),0.8,-5.3,-1.9,/,8.2,25.5*
OC[C@@H]1[C@H](c2ccc(-c3ccc(F)cc3)cc2)[C@@H]2CN(CCC(F)(F)F)CCCCN12,/,93.4*,/,/,/,/
O=C(CCCn1c(=O)[nH]c2ccsc2c1=O)Nc1ccc(F)cc1,-2.9,4.5,-1.3,4.3,-3.5,0.4
Cc1ccc(C2=N/C(=C/N3CCOCC3)C(=O)O2)cc1,-5.7,/,26.7,-65.0,-47.9,-1.1
O=C(C[C@H]1C=C[C@H](NC(=O)Cc2cccnc2)[C@@H](CO)O1)NCc1ccc2c(c1)OCO2,/,7.5,/,5.7[16.7 µM],/,/
COc1cc(/C=C/C2=NNC(=O)CC2)cc(OC)c1OC,2.2,14.0,-2.9,73.4*,5.5,4.6
CCCNC(=O)N(C)C[C@H]1Oc2ncc(C3=CCCC3)cc2C(=O)N([C@H](C)CO)C[C@@H]1C,/,3.1,/,-12.7[16.7 µM],/,/
O/N=C/c1cc(Br)ccc1OCc1ccc(F)cc1,1.1,/,27.6,/,-27.9,1.3
COc1ccc(S(=O)(=O)Nc2ccc3c(c2)C(=O)N([C@H](C)CO)C[C@@H](C)[C@@H](CN(C)Cc2ccc(C(F)(F)F)cc2)OCCCC[C@@H](C)O3)cc1,/,109.6*,/,55.3*[16.7 µM],/,/
COCCNC(=O)C(c1ccc(O)cc1)N(Cc1ccccc1)C(=O)CCC(=O)Nc1ccccn1 (centres undefined),58.2*,-4.2,7.9,-9.8,-1.9,1.3
CN(C(=O)COC(=O)c1cc(-c2ccccc2Cl)nc2ccccc12)C1CCS(=O)(=O)C1 (centres undefined),12.4,28.3,5.2,7.3,-2.2,-1.2
Cc1ccc(NC(=O)C2CSC3(C)CCC(=O)N23)cc1S(=O)(=O)N1CCOCC1 (centres undefined),-0.1,6.7,24.0,/,/,0.2
C[C@@H]1CCCCO[C@H](CN(C)Cc2ccncc2)[C@@H](C)CN([C@H](C)CO)C(=O)c2cc(NC(=O)NC3CCCCC3)ccc2O1,/,-1.9,/,-11.3[16.7 µM],/,/
Cc1ccccc1CN(c1ccc(C(=O)Nc2ccccc2C(=O)NCc2ccco2)cc1)S(C)(=O)=O,4.1,/,3.9,61.4*,-31.0,-7.4
C[C@@H]1CN([C@@H](C)CO)C(=O)Cc2cc(NC(=O)C3CCCCC3)ccc2O[C@H]1CN(C)S(=O)(=O)c1ccccc1,-7.1,-20.7,-0.3,63.0*,-39.2,1.9
C[C@@H]1CN([C@@H](C)CO)C(=O)Cc2cc(NC(=O)C3CC3)ccc2O[C@@H]1CN(C)Cc1ccccc1,/,2.8,/,1.5[16.7 µM],/,/
C[C@@H]1CCCCO[C@@H](CN(C)S(=O)(=O)c2ccc(F)cc2)[C@H](C)CN([C@H](C)CO)C(=O)c2cc(NS(=O)(=O)c3ccc(Cl)cc3)ccc2O1,/,86.2*,/,24.1[16.7 µM],/,/
C[C@H]1CN([C@@H](C)CO)C(=O)c2cc(NC(=O)Nc3ccc(F)cc3)ccc2O[C@H]1CN(C)S(=O)(=O)c1ccccc1,/,5.6,/,/,/,/
O=C(c1ccccc1-c1ccccc1)N1CCN(c2ccccn2)CC1,-15.5,/,4.7,15.3,-11.0,50.2*
C[C@H]1CN([C@@H](C)CO)S(=O)(=O)c2ccc(C#Cc3ccc(F)cc3)cc2O[C@H]1CN(C)C(=O)CN(C)C,/,/,/,-4.9[16.7 µM],/,/
OCC1OC(n2cnc3c(NCc4ccccc4O)ncnc32)C(O)C1O (centres undefined),-6.7,109.1*,7.7,38.7,-53.8,-6.9
COc1cc2c(cc1OC)C(c1ccccc1)N(C(=O)c1ccco1)CC2 (centres undefined),3.0,-3.6,4.5,8.5,-3.7,34.2*
CCN(CC)c1ccc(CN(C(=O)c2ccco2)C2CCS(=O)(=O)C2)cc1 (centres undefined),7.1,/,-0.2,/,5.8,-1.3
Cc1cc2[nH]c3c4ccccc4nc(C)c3c2cc1C,-0.8,85.8*,-0.2,-179.8,23.6,-21.5
SMILES,Rtt109 HAT inh,PAX8 inh HTS,Arrestin-AP2 inh,Env fusion inh,PfHsp90 yeast 2,N-glyco inh
O=C(/C=C/c1ccco1)Nc1nc(-c2ccccc2)cs1,1.7,98.0*,5.4,/,-32.7,-3.3
Cn1c(=O)c([N+](=O)[O-])c(Cl)c2ccccc21,-10.4,101.4*,-3.5,-95.3,/,?
O=C(c1ccc(F)cc1)N1CC(=O)N2[C@H](CO)[C@H](c3ccc(C#Cc4ccc(F)cc4)cc3)[C@H]2C1,/,33.3,/,/,/,/
C[C@@H]1CCCCO[C@H](CN(C)S(=O)(=O)c2ccc(F)cc2)[C@H](C)CN([C@H](C)CO)C(=O)c2cc(NS(=O)(=O)c3ccc(Cl)cc3)ccc2O1,/,45.0,/,28.8[16.7 µM],/,/
CCC(C)(C)n1nnnc1C(c1ccc(C)cc1)N1CCCC1 (centres undefined),-8.5,/,-6.5,/,-32.9,0.9
Cc1ccccc1S(=O)(=O)N1CC(=O)N2[C@H](CO)[C@H](c3ccc(C#CCC(C)C)cc3)[C@H]2C1,/,66.0*,/,/,/,/
COc1cccc(C#Cc2ccc([C@H]3[C@@H](CO)N(C(=O)C4CCCC4)[C@H]3C#N)cc2)c1,/,82.2*,/,68.9*[16.7 µM],/,/
CC[C@@H]1CC=C[C@H]2[C@H]1C(=O)N(Cc1ccccc1)[C@H]2c1ccc(C(F)(F)F)cc1,6.7,3.6,1.4,57.0*,7.7,-4.7
C[C@H]1CN([C@@H](C)CO)C(=O)c2cc(-c3cccc(F)c3)cnc2O[C@H]1CN(C)C(=O)Nc1cc(F)ccc1F,/,/,/,11.3[16.7 µM],/,/
CNC[C@@H]1Oc2c(NC(=O)Nc3ccc4c(c3)OCO4)cccc2C(=O)N([C@H](C)CO)C[C@H]1C,/,-20.2,/,-4.2[16.7 µM],/,/
C[C@@H]1CN([C@@H](C)CO)C(=O)c2cc(-c3ccc(C#N)cc3)cnc2O[C@@H]1CN(C)CC1CC1,/,/,/,7.0[16.7 µM],/,/
Cc1ccc2[nH]c(=O)c(CN(CCc3ccccc3)C(c3nnnn3Cc3ccco3)C(C)C)cc2c1 (centres undefined),12.3,10.3,0.7,72.0*,-11.5,-2.5
COc1ccc2c(c1)OC[C@H]1[C@H]2N2C(=O)c3ccccc3NC(=O)[C@@]2(C)[C@H]1c1ccccc1,-8.6,15.5,-1.9,-52.7,-7.0,4.8
Cc1ccc(O)c(N=Cc2cc(Cc3ccccc3)cc([N+](=O)[O-])c2O)c1,3.0,10.2,11.1,18.9,100.9*,2.2
C[C@H]1CN([C@@H](C)CO)C(=O)Cc2cc(NC(=O)NC3CCCCC3)ccc2O[C@@H]1CN(C)CC1CCCCC1,/,51.0,/,-13.8[16.7 µM],/,/
COc1cccc(C#Cc2ccc([C@@H]3[C@H](C#N)N(C(=O)C4CCC4)[C@H]3CO)cc2)c1,/,25.3,/,8.1[16.7 µM],/,/
